Data reported in ChEMBL document CHEMBL4689842, “EUbOPEN Chemogenomics Library wave 1” (2021).
Values joined by “and” are separate entries in the source; they are usually repeats but may differ in a detail not shown here. Equal entries are not always repeated.

Test system: Fibroblast
Assay: Multiplex assay against human fibroblast
Type: toxicity, cell-based
Summary of the method: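 Tubulin, mitochondrial-mass and membrane-permeability phenotypes are per cents of healthy-nucleus cells. Cells were gated by CellPathfinder machine learning into Hoechst high-intensity objects or normal cells, normal cells into healthy, pyknosed or fragmented nuclei, and pyknosed cells into mitotic or apoptotic. Before that, live cells stained at seeding with Hoechst33342, BioTracker Green Microtubule Cytoskeleton Dye, MitoTracker Red and Annexin V Alexa Fluor 680 were imaged on a CQ1 microscope at 37°C and 5% CO2 after compound addition.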

[1] = 12 h, 1 µM, compound concentration 1 uM, replicate 1
[2] = 12 h, 1 µM, compound concentration 1 uM, replicate 2
[3] = 12 h, 10 µM, compound concentration 10 uM, replicate 1
[4] = 12 h, 10 µM, compound concentration 10 uM, replicate 2
[5] = 24 h, 1 µM, compound concentration 1 uM, replicate 1
[6] = 24 h, 1 µM, compound concentration 1 uM, replicate 2
[7] = 24 h, 10 µM, compound concentration 10 uM, replicate 1
[8] = 24 h, 10 µM, compound concentration 10 uM, replicate 2
[9] = 48 h, 1 µM, compound concentration 1 uM, replicate 1
[10] = 48 h, 1 µM, compound concentration 1 uM, replicate 2
[11] = 48 h, 10 µM, compound concentration 10 uM, replicate 1
[12] = 48 h, 10 µM, compound concentration 10 uM, replicate 2

## Nc1c(C(=O)NCc2ccc(C(=O)NCCCC3CCCCC3)cc2)cnn1-c1ccccc1 [SR-318]
[1]
  Population Apoptotic (%): 63% and 53% and 61%
  Population Fragmented Nuclei (%): 20% and 26%
  Population Healthy Nuclei (%): 41% and 34%
  Population Hoechst High Intensity Objects (%): 10% and 11%
  Population Membrane Permeable-Phenotype (%): 34% and 21% and 18%
  Population Mitochondria Different-Phenotype (%): 6% and 7% and 9%
  Population Mitotic Cells (%): 36% and 46% and 38%
  Population Normal (%): 89% and 88%
  Population Pyknosed Nuclei (%): 38% and 44%
  Population Tubulin-Different-Phenotype (%): 46% and 39% and 51%
  Total Cell Count: 128 and 123 and 142
[2]
  Population Fragmented Nuclei (%): 9% and 5% and 3%
  Population Healthy Nuclei (%): 83% and 75% and 91%
  Population Membrane Permeable-Phenotype (%): 6% and 5%
  Population Mitochondria Different-Phenotype (%): 8%
  Population Mitotic Cells (%): 50% and 87% and 100%
  Population Normal (%): 95% and 73% and 96%
  Population Tubulin-Different-Phenotype (%): 19% and 25% and 11%
  Total Cell Count: 63 and 91 and 118
[3]
  Population Apoptotic (%): 65% and 54% and 56%
  Population Fragmented Nuclei (%): 20% and 24% and 14%
  Population Healthy Nuclei (%): 29% and 33% and 37%
  Population Hoechst High Intensity Objects (%): 8% and 10% and 20%
  Population Mitochondria Different-Phenotype (%): 24% and 47% and 43%
  Population Mitotic Cells (%): 34% and 45% and 43%
  Population Normal (%): 91% and 89% and 79%
  Population Pyknosed Nuclei (%): 50% and 42% and 47%
  Population Tubulin-Different-Phenotype (%): 88% and 76% and 85%
  Total Cell Count: 94 and 140 and 136
[4]
  Population Apoptotic (%): 45% and 22% and 33%
  Population Fragmented Nuclei (%): 17% and 15% and 12%
  Population Healthy Nuclei (%): 69% and 58% and 72%
  Population Mitochondria Different-Phenotype (%): 55% and 51% and 60%
  Population Mitotic Cells (%): 54% and 77% and 66%
  Population Normal (%): 92% and 98%
  Population Pyknosed Nuclei (%): 13% and 25% and 15%
  Population Tubulin-Different-Phenotype (%): 50% and 56% and 67%
  Total Cell Count: 71 and 90 and 91
[5]
  Population Apoptotic (%): 44% and 58% and 55%
  Population Fragmented Nuclei (%): 17% and 19% and 22%
  Population Healthy Nuclei (%): 46% and 43% and 44%
  Population Hoechst High Intensity Objects (%): 8% and 6% and 10%
  Population Membrane Permeable-Phenotype (%): 34% and 25% and 33%
  Population Mitochondria Different-Phenotype (%): 6% and 4% and 12%
  Population Mitotic Cells (%): 55% and 41% and 44%
  Population Normal (%): 91% and 93% and 89%
  Population Pyknosed Nuclei (%): 36% and 33%
  Population Tubulin-Different-Phenotype (%): 44% and 31% and 60%
  Total Cell Count: 137 and 115 and 142
[6]
  Population Apoptotic (%): 25%
  Population Fragmented Nuclei (%): 6% and 3% and 4%
  Population Healthy Nuclei (%): 80% and 84% and 75%
  Population Membrane Permeable-Phenotype (%): 8% and 5%
  Population Mitochondria Different-Phenotype (%): 13% and 7%
  Population Mitotic Cells (%): 75%
  Population Normal (%): 94% and 97% and 77%
  Population Pyknosed Nuclei (%): 13% and 11% and 19%
  Population Tubulin-Different-Phenotype (%): 22% and 14% and 23%
  Total Cell Count: 67 and 130 and 97
[7]
  Population Apoptotic (%): 66% and 45% and 56%
  Population Fragmented Nuclei (%): 15% and 18% and 29%
  Population Healthy Nuclei (%): 43% and 47% and 39%
  Population Hoechst High Intensity Objects (%): 16% and 12% and 11%
  Population Mitochondria Different-Phenotype (%): 31% and 48% and 42%
  Population Mitotic Cells (%): 33% and 54% and 43%
  Population Normal (%): 83% and 87% and 88%
  Population Pyknosed Nuclei (%): 40% and 33% and 30%
  Population Tubulin-Different-Phenotype (%): 76% and 87% and 86%
  Total Cell Count: 105 and 118 and 143
[8]
  Population Apoptotic (%): 28% and 44% and 46%
  Population Fragmented Nuclei (%): 13% and 17% and 14%
  Population Healthy Nuclei (%): 65% and 62% and 66%
  Population Membrane Permeable-Phenotype (%): 9% and 7% and 3%
  Population Mitochondria Different-Phenotype (%): 58% and 57% and 66%
  Population Mitotic Cells (%): 71% and 55% and 53%
  Population Normal (%): 98% and 92%
  Population Pyknosed Nuclei (%): 21% and 20% and 18%
  Population Tubulin-Different-Phenotype (%): 41% and 30% and 61%
  Total Cell Count: 104 and 67 and 97
[9]
  Population Apoptotic (%): 73% and 50% and 47%
  Population Fragmented Nuclei (%): 32% and 28% and 24%
  Population Healthy Nuclei (%): 43% and 48% and 60%
  Population Hoechst High Intensity Objects (%): 14% and 12%
  Population Membrane Permeable-Phenotype (%): 22% and 21% and 16%
  Population Mitochondria Different-Phenotype (%): 2% and 7%
  Population Mitotic Cells (%): 26% and 50% and 52%
  Population Normal (%): 85% and 87%
  Population Pyknosed Nuclei (%): 24% and 22% and 15%
  Population Tubulin-Different-Phenotype (%): 20% and 37% and 36%
  Total Cell Count: 109 and 153 and 141
[10]
  Population Apoptotic (%): 100% and 83%
  Population Fragmented Nuclei (%): 22% and 27% and 14%
  Population Healthy Nuclei (%): 73% and 71% and 81%
  Population Hoechst High Intensity Objects (%): 16% and 13% and 11%
  Population Membrane Permeable-Phenotype (%): 18% and 13%
  Population Mitochondria Different-Phenotype (%): 5% and 4%
  Population Mitotic Cells (%): 0% and 16%
  Population Normal (%): 83% and 86% and 88%
  Population Tubulin-Different-Phenotype (%): 28% and 40% and 26%
  Total Cell Count: 116 and 115 and 159
[11]
  Population Apoptotic (%): 71% and 75% and 64%
  Population Fragmented Nuclei (%): 36% and 33%
  Population Healthy Nuclei (%): 43% and 45% and 41%
  Population Hoechst High Intensity Objects (%): 20% and 19% and 17%
  Population Membrane Permeable-Phenotype (%): 12% and 4% and 3%
  Population Mitochondria Different-Phenotype (%): 40% and 45% and 36%
  Population Mitotic Cells (%): 28% and 25% and 35%
  Population Normal (%): 79% and 80% and 82%
  Population Pyknosed Nuclei (%): 19% and 21% and 25%
  Population Tubulin-Different-Phenotype (%): 81% and 83% and 82%
  Total Cell Count: 92 and 116 and 150
[12]
  Population Fragmented Nuclei (%): 28% and 31% and 23%
  Population Healthy Nuclei (%): 66% and 63% and 71%
  Population Hoechst High Intensity Objects (%): 9% and 3%
  Population Membrane Permeable-Phenotype (%): 9% and 6%
  Population Mitochondria Different-Phenotype (%): 13% and 23% and 16%
  Population Mitotic Cells (%): 83% and 50% and 85%
  Population Normal (%): 90% and 96%
  Population Pyknosed Nuclei (%): 5% and 4%
  Population Tubulin-Different-Phenotype (%): 68% and 86%
  Total Cell Count: 121 and 148 and 157
